From ChEMBL document CHEMBL4402603, “Structure-Activity Relationship of SPOP Inhibitors against Kidney Cancer” (J Med Chem, 2020)
Active and inactive are the calls of the source. No cut-off for these calls is given here.

Assays:
[1] = molecular target: Speckle-type POZ protein (Homo sapiens) (UniProt O43791); test: Inhibition of SPOP signalling in human A498 cells assessed as reduction in AKT phosphorylation at 0.5 to 10 uM incubated for 12 hrs by Western blot analysis; format: cell-based
In short: (§1)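 Cells exposed 12 hr to inhibitor at graded concentrations, RIPA lysates normalized by BCA. 12% SDS-PAGE, nitrocellulose transfer, milk block, primary antibody at 4 °C overnight, HRP secondary, ECL. GAPDH loading control.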

[2] = molecular target: Speckle-type POZ protein (Homo sapiens) (UniProt O43791); test: Inhibition of SPOP signalling in human OS-RC2 cells assessed as accumulation of PTEN incubated for 12 hrs by Western blot analysis; format: cell-based
In short: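 Cells treated with SPOP inhibitor at different concentrations for 12 hr, lysed in RIPA, protein by BCA. Samples run on 12% SDS-PAGE, blotted to nitrocellulose, primary antibody overnight at 4 °C, HRP secondary, ECL detection. GAPDH loading control. Triplicate experiments.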

[3] = molecular target: Speckle-type POZ protein (Homo sapiens) (UniProt O43791); test: Binding affinity to recombinant N-terminal GST/His-tagged SPOP (unknown origin) MATH binding domain expressed in Escherichia coli BL21 (DE3) assessed as change in melting temperature at 10 fold compound by SYPRO Orange dye based differential scanning fluorimetry (reference value: -1.7 degreeC)
[4] = molecular target: T1, Speckle-type POZ protein/PTEN (Homo sapiens) (UniProt P60484+O43791); test: Inhibition of SPOP/PTEN interaction in human HEK293T cells assessed as reduction in PTEN level incubated for 8 hrs by Western blot analysis; format: cell-based
[5] = molecular target: Speckle-type POZ protein (Homo sapiens) (UniProt O43791); test: Binding affinity to recombinant N-terminal GST/His-tagged SPOP (unknown origin) MATH binding domain expressed in Escherichia coli BL21 (DE3) assessed as change in melting temperature at 1 fold compound by SYPRO Orange dye based differential scanning fluorimetry (reference value: -1.7 degreeC)
[6] = Solubility of compound in cell culture medium in presence of 0.2 % DMSO; format: physicochemical
In short: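 Solubility determined in cell culture medium containing 0.2% DMSO.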

[7] = Selectivity index, ratio of IC50 for human A549 to IC50 for human A498 cells
[8] = molecular target: Speckle-type POZ protein (Homo sapiens) (UniProt O43791); test: Binding affinity to recombinant N-terminal GST/His-tagged MATH binding domain SPOP (unknown origin) expressed in Escherichia coli BL21 (DE3) assessed as change in melting temperature at 10 fold compound incubated for 15 mins by nano differential scanning fluorimetry (reference value: -1.7 degreeC)
[9] = system: NCI-H1299; test: Cytotoxicity against human H1299 cells assessed as reduction in cell viability incubated for 72 hrs by MTT assay; format: cell-based; settings: NCI-H1299, 72 h
In short: (§2)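 Cells maintained in DMEM/10% FBS at 37 °C, 5% CO2. Cell proliferation quantified by MTT after 72 hr compound exposure, A490 read. Untreated cells = 100%. Mean ± SD, n = 3.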

[10] = system: OS-RC-2; test: Antiproliferative activity against human OS-RC2 cells assessed as reduction in cell viability at 30 uM incubated for 72 hrs by MTT assay relative to control; format: functional; settings: OS-RC-2, 72 h
In short: (§3)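 MTT read-out. Cells seeded at 1,000-2,200/well, grown 12 hr at 37 °C, then compound added for 72 hr. MTT for 4 hr, formazan dissolved in DMSO, absorbance at 490 nm. Untreated-cell OD taken as 100% proliferation; inhibition reported at 30 μM.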

[11] = molecular target: Speckle-type POZ protein (Homo sapiens) (UniProt O43791); test: Inhibition of SPOP signalling in human A498 cells assessed as reduction in ERK phosphorylation at 0.5 to 10 uM incubated for 12 hrs by Western blot analysis; format: cell-based; in short: as §1
[12] = Selectivity index, ratio of IC50 for human H1299 to IC50 for human A498 cells
[13] = molecular target: Speckle-type POZ protein (Homo sapiens) (UniProt O43791); test: Binding affinity to recombinant N-terminal GST/His-tagged MATH binding domain SPOP (unknown origin) expressed in Escherichia coli BL21 (DE3) assessed as change in melting temperature at 20 fold compound incubated for 15 mins by nano differential scanning fluorimetry (reference value: -3.8 degreeC)
[14] = system: A549; test: Cytotoxicity against human A549 cells assessed as reduction in cell viability incubated for 72 hrs by MTT assay; format: cell-based; settings: A549, 72 h; in short: as §2
[15] = molecular target: Speckle-type POZ protein (Homo sapiens) (UniProt O43791); test: Binding affinity to recombinant N-terminal GST/His-tagged SPOP (unknown origin) (23 to 337 residues) expressed in Escherichia coli BL21 (DE3) assessed as change in melting temperature at 1 fold compound incubated for 15 mins by nano differential scanning fluorimetry (reference value: -1.9 degreeC)
[16] = system: OS-RC-2; test: Antiproliferative activity against human OS-RC2 cells assessed as reduction in cell viability incubated for 72 hrs by MTT assay; format: functional, cell-based; settings: OS-RC-2, 72 h
In short: (§4)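 MTT read-out. Cells seeded at 1,000-2,200/well, grown 12 hr at 37 °C before compound, then exposed 72 hr. MTT for 4 hr, formazan dissolved in DMSO, A490 read. Untreated cells = 100% proliferation. IC50 quantitated; mean ± SD, n = 3.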

[17] = Selectivity index, ratio of IC50 for human U251 to IC50 for human A498 cells
[18] = molecular target: Speckle-type POZ protein (Homo sapiens) (UniProt O43791); test: Inhibition of SPOP signalling in human OS-RC2 cells assessed as effect on total ERK level at 0.5 to 15 uM incubated for 12 hrs by Western blot analysis; format: cell-based; in short: as §1
[19] = molecular target: Speckle-type POZ protein (Homo sapiens) (UniProt O43791); test: Inhibition of SPOP signalling in human OS-RC2 cells assessed as reduction in AKT phosphorylation at 0.5 to 15 uM incubated for 12 hrs by Western blot analysis; format: cell-based; in short: as §1
[20] = Selectivity index, ratio of IC50 for human Hs766T to IC50 for human A498 cells
[21] = molecular target: Speckle-type POZ protein (Homo sapiens) (UniProt O43791); test: Binding affinity to recombinant N-terminal GST/His-tagged SPOP (unknown origin) (23 to 337 residues) expressed in Escherichia coli BL21 (DE3) assessed as change in melting temperature at 5 fold compound incubated for 15 mins by nano differential scanning fluorimetry (reference value: -1.9 degreeC)
[22] = system: A498; test: Antiproliferative activity against human A498 cells assessed as reduction in cell viability at 30 uM incubated for 72 hrs by MTT assay relative to control; format: functional; settings: A498, 72 h; in short: as §3
[23] = system: A498; test: Antiproliferative activity against human A498 cells assessed as reduction in cell viability incubated for 72 hrs by MTT assay; format: functional, cell-based; settings: A498, 72 h; in short: as §4
[24] = molecular target: T1, Speckle-type POZ protein/PTEN (Homo sapiens); test: Inhibition of SPOP/PTEN interaction in human A498 cells assessed as increase in SPOP level at 1 to 50 uM incubated for 20 mins by DARTS based Western blot analysis; format: cell-based
In short: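 DARTS. Lysates of 1×10⁶ cells in TNC buffer, 120 μg per tube, incubated with compound at 0, 1, 5, 10 or 50 μM for 20 min at rt. Pronase digestion 10 min at rt (1:1000 for A498, 1:2000 for OS-RC-2), stopped with protease inhibitors, then SPOP western blot. Triplicate experiments.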

[25] = molecular target: Speckle-type POZ protein (Homo sapiens) (UniProt O43791); test: Binding affinity to recombinant N-terminal GST/His-tagged SPOP (unknown origin) MATH binding domain expressed in Escherichia coli BL21 (DE3) assessed as change in melting temperature at 5 fold compound by SYPRO Orange dye based differential scanning fluorimetry (reference value: -1.7 degreeC)
[26] = molecular target: Speckle-type POZ protein (Homo sapiens) (UniProt O43791); test: Inhibition of SPOP signalling in human OS-RC2 cells assessed as accumulation of DUSP7 incubated for 12 hrs by Western blot analysis; format: cell-based; in short: as §1

Speckle-type POZ protein (Homo sapiens), sequence (O43791 whole entry, the tested form may be a part): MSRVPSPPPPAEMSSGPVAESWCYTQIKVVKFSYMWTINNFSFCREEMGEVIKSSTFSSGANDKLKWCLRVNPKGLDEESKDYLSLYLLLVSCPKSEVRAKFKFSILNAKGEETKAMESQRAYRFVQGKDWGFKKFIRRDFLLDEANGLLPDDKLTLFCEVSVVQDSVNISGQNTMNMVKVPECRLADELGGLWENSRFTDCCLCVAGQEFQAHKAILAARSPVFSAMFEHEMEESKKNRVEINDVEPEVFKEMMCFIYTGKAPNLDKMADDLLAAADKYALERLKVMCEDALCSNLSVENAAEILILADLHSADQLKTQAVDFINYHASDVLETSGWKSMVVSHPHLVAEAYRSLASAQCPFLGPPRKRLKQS
T1 sequence (O43791 whole entry, looked up, the tested form may be a part): as the sequence (O43791 whole entry, the tested form may be a part) above
T1 sequence (P60484 whole entry, looked up, the tested form may be a part): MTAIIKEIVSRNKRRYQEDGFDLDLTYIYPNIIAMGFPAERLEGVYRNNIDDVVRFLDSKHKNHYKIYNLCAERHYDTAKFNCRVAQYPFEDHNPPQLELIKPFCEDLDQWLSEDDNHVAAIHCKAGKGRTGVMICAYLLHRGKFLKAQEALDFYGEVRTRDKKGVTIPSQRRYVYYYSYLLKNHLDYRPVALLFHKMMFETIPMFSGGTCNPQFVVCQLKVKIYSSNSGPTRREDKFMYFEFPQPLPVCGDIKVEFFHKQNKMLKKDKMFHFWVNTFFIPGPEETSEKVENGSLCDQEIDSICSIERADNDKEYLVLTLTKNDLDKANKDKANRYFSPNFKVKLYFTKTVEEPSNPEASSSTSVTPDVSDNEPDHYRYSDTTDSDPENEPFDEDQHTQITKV

## Cc1cccn2c(=O)c3cc(C(=O)NCCN4CCN(C)CC4)c(=N)n(CCc4cccs4)c3nc12
[1]
  inhibition: Active
[2]
  inhibition: Dose-dependent effect
[3]
  ΔTm: 4 °C
[4]
  inhibition: Dose-dependent effect
[5]
  ΔTm: 2.7 °C
[6]
  solubility: > 90 µM
[7]
  Ratio IC50: >5
[8]
  ΔTm: 3.1 °C
[9]
  IC50: 10.7 µM
[10]
  inhibition at 30 µM: 90%
[11]
  inhibition: Active
[12]
  Ratio IC50: >5
[13]
  ΔTm: 3.5 °C
[14]
  IC50: 16.2 µM
[15]
  ΔTm: 2.1 °C
[16]
  IC50: 3.5 µM
[17]
  Ratio IC50: >5
[18]
  inhibition: inactive
[19]
  inhibition: Active
[20]
  Ratio IC50: >5
[21]
  ΔTm: 2.1 °C
[22]
  inhibition at 30 µM: 85%
[23]
  IC50: 2.1 µM
[24]
  inhibition: Active
[25]
  ΔTm: 3.7 °C
[26]
  inhibition: Dose-dependent effect
